Results: ChEMBL document CHEMBL1156332, “Polysubstituted pyrazoles, part 6. Synthesis of some 1-(4-chlorophenyl)-4-hydroxy-1H-pyrazol-3-carbonyl derivatives linked to nitrogenous heterocyclic ring systems as potential antitumor agents” (2010)
Active and inactive are the calls of the source. No cut-off for these calls is given here.

Experiments:
Type in all cases: functional
[1] = test system: CCRF-CEM; experiment: Growth inhibition of human CCRF-CEM cells after 48 hrs by sulforhodamine B assay
How it was run: (§1)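 NCI 60-line panel, five concentrations (0.01–100 µM) from DMSO stock diluted in medium with gentamicin. Cells were plated 24 h before dosing, with time-zero plates fixed at drug addition, then exposed 48 h at 37 °C, 5% CO₂. Adherent cells were fixed with cold TCA (10% final) and suspension cells with 16% TCA. Staining used 0.4% SRB, solubilised in 10 mM Tris and read at 515 nm. GI₅₀ was taken from log concentration–% growth curves.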

[2] = test system: MOLT-4; experiment: Growth inhibition of human MOLT4 cells after 48 hrs by sulforhodamine B assay; details: MOLT-4, 48 h; how it was run: as §1
[3] = test system: SR; experiment: Growth inhibition of human SR cells after 48 hrs by sulforhodamine B assay
How it was run: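 Suspension leukemia line pre-incubated 24 h at 37 °C, 5% CO2; time-zero plates fixed at drug addition. Five drug concentrations were made by serial dilution from DMSO stocks and applied for 48 h. Settled cells were fixed with 80% TCA (16% final), stained with 0.4% SRB in 1% acetic acid, solubilized in 10 mM Tris base, and read at 515 nm. GI50 = concentration giving 50% decrease in net growth.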

[4] = test system: HOP-62; experiment: Growth inhibition of human HOP62 cells after 48 hrs by sulforhodamine B assay; details: HOP-62, 48 h; how it was run: as §1
[5] = test system: NCI-H226; experiment: Growth inhibition of human NCI-H226 cells after 48 hrs by sulforhodamine B assay; details: NCI-H226, 48 h; how it was run: as §1
[6] = test system: NCI-H460; experiment: Growth inhibition of human NCI-H460 cells after 48 hrs by sulforhodamine B assay; details: NCI-H460, 48 h; how it was run: as §1
[7] = test system: HCT-116; experiment: Growth inhibition of human HCT116 cells after 48 hrs by sulforhodamine B assay; details: HCT-116, 48 h; how it was run: as §1
[8] = test system: SF-268; experiment: Growth inhibition of human SF268 cells after 48 hrs by sulforhodamine B assay; details: SF-268, 48 h; how it was run: as §1
[9] = test system: SK-MEL-2; experiment: Growth inhibition of human SK-MEL-2 cells after 48 hrs by sulforhodamine B assay; details: SK-MEL-2, 48 h
How it was run: (§2)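 Adherent lines plated and held 24 h at 37 °C, 5% CO2, 100% humidity; time-zero plates TCA-fixed at drug addition. Drugs from DMSO stocks were made into five concentrations by 10-fold or half-log serial dilution and applied for 48 h continuous exposure. Cells were fixed with cold TCA (10% final) for 60 min at 4 °C, then stained with 0.4% SRB in 1% acetic acid for 10 min. Dye was solubilized in 10 mM Tris base and read at 515 nm. GI50 was taken from log concentration–growth curves.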

[10] = test system: SK-MEL-28; experiment: Growth inhibition of human SK-MEL-28 cells after 48 hrs by sulforhodamine B assay; details: SK-MEL-28, 48 h; how it was run: as §2
[11] = test system: SK-MEL-5; experiment: Growth inhibition of human SK-MEL-5 cells after 48 hrs by sulforhodamine B assay; details: SK-MEL-5, 48 h; how it was run: as §2
[12] = test system: UACC-257; experiment: Growth inhibition of human UACC257 cells after 48 hrs by sulforhodamine B assay; details: UACC-257, 48 h; how it was run: as §2
[13] = test system: UACC-62; experiment: Growth inhibition of human UACC62 cells after 48 hrs by sulforhodamine B assay; details: UACC-62, 48 h; how it was run: as §2
[14] = test system: IGROV-1; experiment: Growth inhibition of human IGROV1 cells after 48 hrs by sulforhodamine B assay; details: IGROV-1, 48 h; how it was run: as §1
[15] = test system: OVCAR-4; experiment: Growth inhibition of human OVCAR4 cells after 48 hrs by sulforhodamine B assay; details: OVCAR-4, 48 h; how it was run: as §1
[16] = test system: OVCAR-5; experiment: Growth inhibition of human OVCAR5 cells after 48 hrs by sulforhodamine B assay; details: OVCAR-5, 48 h; how it was run: as §1
[17] = test system: SK-OV-3; experiment: Growth inhibition of human SKOV3 cells after 48 hrs by sulforhodamine B assay; details: SK-OV-3, 48 h; how it was run: as §2
[18] = test system: ACHN; experiment: Growth inhibition of human ACHN cells after 48 hrs by sulforhodamine B assay; how it was run: as §1
[19] = test system: CAKI-1; experiment: Growth inhibition of human Caki1 cells after 48 hrs by sulforhodamine B assay; details: CAKI-1, 48 h; how it was run: as §1
[20] = test system: PC-3; experiment: Growth inhibition of human PC3 cells after 48 hrs by sulforhodamine B assay; details: PC-3, 48 h; how it was run: as §1
[21] = test system: DU-145; experiment: Growth inhibition of human DU145 cells after 48 hrs by sulforhodamine B assay; details: DU-145, 48 h; how it was run: as §1
[22] = Growth inhibition of human Hs 578T cells after 48 hrs by sulforhodamine B assay; how it was run: as §1
[23] = test system: MDA-MB-435; experiment: Growth inhibition of human MDA-MB-435 cells after 48 hrs by sulforhodamine B assay; details: MDA-MB-435, 48 h; how it was run: as §1
[24] = test system: MDA-MB-468; experiment: Growth inhibition of human MDA-MB-468 cells after 48 hrs by sulforhodamine B assay; details: MDA-MB-468, 48 h; how it was run: as §1
[25] = Cytotoxicity against human lung cancer cells after 48 hrs by sulforhodamine B assay; details: Cancer cell lines
How it was run: (§3)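 NCI five-dose screen: about 60 human tumour lines grouped into nine subpanels were plated and incubated 24 h before dosing. Compounds went in as DMSO stock and were diluted in medium to five final concentrations (0.01–100 µM). Exposure was 48 h continuous at 37 °C, 5% CO₂, followed by TCA fixation and SRB staining read at 515 nm. Per-line GI₅₀, TGI and LC₅₀ came from log concentration–% growth curves, averaged per subpanel as MG-MID.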

[26] = Cytotoxicity against human colon cancer cells after 48 hrs by sulforhodamine B assay; details: Cancer cell lines; how it was run: as §3
[27] = Cytotoxicity against human CNS cancer cells after 48 hrs by sulforhodamine B assay; details: Cancer cell lines; how it was run: as §3
[28] = Cytotoxicity against human melanoma cells after 48 hrs by sulforhodamine B assay; details: Melanoma cell; for CC50: read-out: LC50 (the source's name); how it was run: as §3
[29] = Cytotoxicity against human breast cancer cells after 48 hrs by sulforhodamine B assay; details: Cancer cell lines; how it was run: as §3

## N#Cc1cnn(C(=O)c2nn(-c3ccc(Cl)cc3)cc2O)c1N
[1]
  GI50: 280 nM
[2]
  GI50: 290 nM
[3]
  GI50: 280 nM
[4]
  GI50: 340 nM
[5]
  GI50: 370 nM
[6]
  GI50: 190 nM
[7]
  GI50: 260 nM
[8]
  GI50: 460 nM
[9]
  GI50: 910 nM
[10]
  GI50: 630 nM
[11]
  GI50: 480 nM
[12]
  GI50: 560 nM
[13]
  GI50: 300 nM
[14]
  GI50: 360 nM
[15]
  GI50: 460 nM
[16]
  GI50: 640 nM
[17]
  GI50: 520 nM
[18]
  GI50: 320 nM
[19]
  GI50: 280 nM
[20]
  GI50: 330 nM
[21]
  GI50: 570 nM
[22]
  GI50: 190 nM
[23]
  GI50: 290 nM
[24]
  GI50: 950 nM
[25]
  GI50: 320 nM
  LC50 (concentration causing 50% net cell kill): 69400 nM
  TGI: 10800 nM
[26]
  GI50: 610 nM
  TGI: 12600 nM
[26]; read-out: LC50 (the source's name)
  CC50: 64300 nM
[27]
  GI50: 320 nM
  LC50: 74700 nM
  TGI: 23100 nM
[28]
  GI50: 460 nM
  TGI: 11900 nM
  CC50: 65000 nM
[29]
  GI50: 430 nM
  LC50: 64300 nM
  TGI: 14400 nM

## Cc1cc(C)n(C(=O)c2nn(-c3ccc(Cl)cc3)cc2O)n1
[1]
  GI50: 3660 nM
[3]
  GI50: inactive
[4]
  GI50: 5210 nM
[5]
  GI50: 4660 nM
[6]
  GI50: 2380 nM
[7]
  GI50: 3420 nM
[8]
  GI50: 4130 nM
[10]
  GI50: 6280 nM
[11]
  GI50: 6760 nM
[12]
  GI50: 16600 nM
[13]
  GI50: 3460 nM
[14]
  GI50: 3160 nM
[15]
  GI50: 9190 nM
[16]
  GI50: 4980 nM
[17]
  GI50: 7040 nM
[18]
  GI50: 3770 nM
[19]
  GI50: 4230 nM
[20]
  GI50: 7050 nM
[21]
  GI50: 6230 nM
[22]
  GI50: 3210 nM
[23]
  GI50: 3940 nM
[24]
  GI50: 8900 nM
[25]
  GI50: 4690 nM
  TGI: 81700 nM
[26]
  GI50: 8130 nM
  TGI: 85100 nM
[27]
  GI50: 3130 nM
  TGI: 69200 nM
[28]
  GI50: 4950 nM
  TGI: 71400 nM
  CC50: 92800 nM
[29]
  GI50: 4960 nM

## Cc1c2c(nn1C(=O)c1nn(-c3ccc(Cl)cc3)cc1O)-c1ccccc1CC2
[1]
  GI50: 57 nM
[2]
  GI50: 43 nM
[4]
  GI50: 44 nM
[5]
  GI50: 45 nM
[6]
  GI50: 28 nM
[7]
  GI50: 34 nM
[8]
  GI50: 48 nM
[9]
  GI50: 5540 nM
[10]
  GI50: 92 nM
[11]
  GI50: 370 nM
[12]
  GI50: 210 nM
[13]
  GI50: 51 nM
[14]
  GI50: 43 nM
[15]
  GI50: 264 nM
[16]
  GI50: 72 nM
[17]
  GI50: 160 nM
[18]
  GI50: 48 nM
[19]
  GI50: 127 nM
[20]
  GI50: 37 nM
[21]
  GI50: 50 nM
[22]
  GI50: 21 nM
[23]
  GI50: 37 nM
[24]
  GI50: 262 nM
[25]
  GI50: 47 nM
  TGI: 68100 nM
[26]
  GI50: 221 nM
  TGI: 86300 nM
[27]
  GI50: 36 nM
  TGI: 69100 nM
[28]
  GI50: 140 nM
  TGI: 52100 nM
  CC50: 86400 nM
[29]
  GI50: 82 nM
  TGI: 91700 nM

## O=C(c1nn(-c2ccc(Cl)cc2)cc1O)n1nc(-c2ccco2)cc1C(F)(F)F
[1]
  GI50: 690 nM
[2]
  GI50: 2550 nM
[4]
  GI50: 1980 nM
[5]
  GI50: 2710 nM
[6]
  GI50: 780 nM
[7]
  GI50: 2000 nM
[8]
  GI50: 3630 nM
[9]
  GI50: 3820 nM
[10]
  GI50: 9220 nM
[11]
  GI50: 2490 nM
[12]
  GI50: 2670 nM
[13]
  GI50: 2160 nM
[14]
  GI50: 920 nM
[15]
  GI50: 2430 nM
[16]
  GI50: 2600 nM
[17]
  GI50: 3550 nM
[18]
  GI50: 2530 nM
[19]
  GI50: 2430 nM
[20]
  GI50: 26300 nM
[21]
  GI50: 10500 nM
[22]
  GI50: 640 nM
[23]
  GI50: 1970 nM
[24]
  GI50: 4660 nM
[25]
  GI50: 3190 nM
  TGI: 78900 nM
[26]
  GI50: 4590 nM
  TGI: 88500 nM
[27]
  GI50: 2990 nM
  TGI: 90500 nM
[28]
  GI50: 4140 nM
  TGI: 63700 nM
  CC50: 89400 nM
[29]
  GI50: 3070 nM
  TGI: 77000 nM

## CC1=NN(C(=O)c2nn(-c3ccc(Cl)cc3)cc2O)C(=O)C1
[1]
  GI50: 420 nM
[2]
  GI50: 1870 nM
[3]
  GI50: 420 nM
[4]
  GI50: 1330 nM
[5]
  GI50: 1400 nM
[6]
  GI50: 370 nM
[7]
  GI50: 680 nM
[8]
  GI50: 490 nM
[10]
  GI50: 3060 nM
[11]
  GI50: 1700 nM
[12]
  GI50: 1060 nM
[13]
  GI50: 1800 nM
[14]
  GI50: 510 nM
[15]
  GI50: 2400 nM
[16]
  GI50: 3320 nM
[17]
  GI50: 1530 nM
[18]
  GI50: 880 nM
[19]
  GI50: 1060 nM
[21]
  GI50: 5220 nM
[22]
  GI50: 280 nM
[23]
  GI50: 1200 nM
[24]
  GI50: 4570 nM
[25]
  GI50: 1820 nM
  TGI: 78200 nM
[26]
  GI50: 3090 nM
  TGI: 95400 nM
[27]
  GI50: 1090 nM
  TGI: 79600 nM
[28]
  GI50: 1820 nM
  TGI: 70500 nM
  CC50: 93600 nM
[29]
  GI50: 2020 nM
  TGI: 90100 nM
